Results published in ChEMBL document CHEMBL1141084, “Analogues of thiolactomycin as potential antimalarial agents” (J Med Chem, 2005).

Columns and labels:
[1] = target: T1, Beta-ketoacyl-ACP-synthase III (Plasmodium falciparum) (UniProt O77078); assay: Percent inhibition of recombinant Plasmodium falciparum beta-Ketoacyl-acyl carrier protein synthase III activity (MBP-pfKASIII) expressed in E. coli cells using [1-14C]acetyl-CoA as radioligand upon incubation at 37 degrees C for 15 minutes with compound dissolved in 2% DMSO at 10 uM; NA = no activity
T1 sequence (whole entry): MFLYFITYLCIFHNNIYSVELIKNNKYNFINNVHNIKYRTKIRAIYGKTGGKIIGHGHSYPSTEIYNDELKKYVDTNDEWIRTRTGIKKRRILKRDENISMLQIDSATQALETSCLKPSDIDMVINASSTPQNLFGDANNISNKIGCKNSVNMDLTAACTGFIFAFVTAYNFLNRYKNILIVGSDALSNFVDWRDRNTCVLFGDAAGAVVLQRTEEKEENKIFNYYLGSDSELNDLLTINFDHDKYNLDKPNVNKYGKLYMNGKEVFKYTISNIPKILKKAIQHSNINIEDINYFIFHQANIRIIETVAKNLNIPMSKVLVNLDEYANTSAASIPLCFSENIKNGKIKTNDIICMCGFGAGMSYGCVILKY
Method in brief: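 MBP-fused pfKASIII from E. coli BL21(DE3) codon+RIL, amylose-purified, 500 ng per reaction. Buffer: 100 mM NaH2PO4 pH 6.6, with 25 µM E. coli ACP prereduced with 1 mM β-mercaptoethanol (37 °C, 30 min), 1 µg E. coli FabD, 65 µM malonyl-CoA and 45 µM [1-14C]acetyl-CoA. 2% DMSO final; 37 °C, 15 min. Read-out: filter disks, TCA-washed, scintillation-counted.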

Plasmodium falciparum = assay: In vitro inhibitory concentration against chloroquine-resistant, pyrimethamine-resistant Plasmodium falciparum K1; format: functional, organism-based
Trypanosoma cruzi = assay: Inhibitory concentration against Trypanosoma cruzi [Tulahuen strain C2C4] in rat skeletal myoblasts upon incubation at 37 degrees C for 4 days in 5% CO2; format: functional, organism-based
[2] = system: Trypanosoma brucei rhodesiense; assay: Inhibitory concentration against Trypanosoma brucei rhodesiense STIB 900 upon incubation at 37 degrees C in 5% CO2 for 72 hours; format: functional, organism-based
[3] = target: T1, Beta-ketoacyl-ACP-synthase III (Plasmodium falciparum); assay: Percent inhibition of Plasmodium falciparum beta-Ketoacyl-acyl carrier protein synthase III activity (MBP-pfKASIII) expressed in E. coli cells using [1-14C]acetyl-CoA as radioligand upon incubation at 37 degrees C for 15 minutes with compound dissolved in 2% DMSO at 100 uM
Leishmania donovani = assay: Inhibitory concentration against amastigotes of Leishmania donovani strain MHOM/ET/67/L82 upon incubation at 37 degrees C for 72 hours using alamar blue

| Compound | inhibition [1] | IC50 (Plasmodium falciparum; Plasmodium falciparum) [µM] | IC50 (Trypanosoma cruzi; Trypanosoma cruzi, 96 h) [µM] | IC50 ([2]; Trypanosoma brucei, 72 h) [µM] | inhibition [3] [%] | IC50 (Plasmodium falciparum) [µM] | IC50 (Trypanosoma cruzi) [µM] | IC50 [2] [µM] | IC50 (Leishmania donovani) [µM] |
| --- | --- | --- | --- | --- | --- | --- | --- | --- | --- |
| CCC1=C(O)SC(C)C1=O (stereo not given) | No activity | 233 | 568 | 357 | – | – | – | – | – |
| CCCCCCCCC1(C)SC(O)=C(C)C1=O (stereo not given) | – | 153 | > 350 | 194 | 10 | – | – | – | – |
| CCCCCCC1(C)SC(O)=C(C)C1=O (stereo not given) | – | 139 | 127 | 112 | 10 | – | – | – | – |
| CCCCCCCCCCC1(C)SC(O)=C(CC)C1=O (stereo not given) | – | 15 | 54 | 97 | 40 | – | – | – | – |
| CC1=C(O)SC(C)C1=O (stereo not given) [THIOLACTONE] | No activity | > 347 | > 624 | > 624 | – | – | – | – | – |
| CCC1=C(O)OC(C)C1=O (stereo not given) | – | > 351 | > 633 | > 633 | – | – | – | – | – |
| CC(C)=CCC1(C)SC(O)=C(C)C1=O (stereo in doubt; 1a) | – | – | – | – | 30 | > 95 | > 142 | 182 | 56 |
| CCCCCCCCCCC1(CC)SC(O)=C(C)C1=O (stereo not given) | – | 65 | 72 | 153 | 15 | – | – | – | – |
| C=CCC1(C)C(=O)SC(C)(CCCCCCCCCC)C1=O (stereo not given) | – | 26 | 55 | 157 | 5 | – | – | – | – |
| CCCCCCC1(C)OC(O)=C(C)C1=O (stereo not given) | No activity | 222 | > 424 | 247 | – | – | – | – | – |
| CCCCCCCCCCC1SC(O)=C(C)C1=O (stereo not given) | – | 72 | 164 | 6 | 30 | – | – | – | – |
| CCCCCCC1(C)SC(O)=C(CC)C1=O (stereo not given) | – | 61 | 195 | 71 | 5 | – | – | – | – |
| CCCCCCCCCCCCCCCCC1(C)SC(O)=C(C)C1=O (stereo not given) | – | 25 | 28 | 62 | 55 | – | – | – | – |
| CCCC1=C(O)C(C)(CCCCCCO)SC1=O (stereo not given) | No activity | 157 | 64 | 64 | – | – | – | – | 88 |
| CCCCCCCCCCC1(C)SC(=O)C(CCC)=C1OCCCCCCO[Si](C)(C)C(C)(C)C (stereo not given) | – | 3 | 14 | 149 | 10 | – | – | – | 7 |
| CCCCCCCCCCC1(C)SC(O)=C(CCC)C1=O (stereo not given) | – | 10 | 56 | 21 | 55 | – | – | – | – |
| CCCCCCCCCCC1(C)SC(=O)C(C/C=C(/C)CCC=C(C)C)(CCC)C1=O (stereo not given) | No activity | 77 | > 66 | > 200 | – | – | – | – | > 66 |
| CCC1SC(O)=C(C)C1=O (stereo not given) | No activity | > 316 | > 568 | > 568 | – | – | – | – | – |
| CCCCCCOCCOCCC1(C)SC(O)=C(CC)C1=O (stereo not given) | No activity | > 60 | 195 | 119 | – | – | – | – | – |
| CCCCCCCCC1(C)SC(O)=C(CC)C1=O (stereo not given) | No activity | 54 | 165 | 157 | – | – | – | – | – |
| CCCCCCCCCCCCCCCCC1(CC)SC(O)=C(C)C1=O (stereo not given) | – | 35 | 49 | 130 | 40 | – | – | – | – |

| Compound | inhibition [1] | IC50 (Plasmodium falciparum; Plasmodium falciparum) [µM] | IC50 (Trypanosoma cruzi; Trypanosoma cruzi, 96 h) [µM] | IC50 ([2]; Trypanosoma brucei, 72 h) [µM] | inhibition [3] [%] | IC50 (Plasmodium falciparum) [µM] | IC50 (Trypanosoma cruzi) [µM] | IC50 [2] [µM] | IC50 (Leishmania donovani) [µM] |
| --- | --- | --- | --- | --- | --- | --- | --- | --- | --- |
| CCCC1=C(OC)C(C)SC1=O (stereo not given) | No activity | 45 | 359 | 9 | – | – | – | – | 100 |
| CCCCCCCCCCC1(C)NC(=O)C(C(C)=O)=C1O (stereo not given) | No activity | 63 | 153 | 7 | – | – | – | – | 3 |
| CCCCCCCCCCC1(C)OC(O)=C(CC)C1=O (stereo not given) | – | 94 | 146 | 62 | – | – | – | – | – |
| CCCC1=C(O)SC(C)C1=O (stereo not given) | No activity | > 290 | > 522 | 288 | – | – | – | – | – |
| CCCCCCCCCCC1(C)SC(=O)C(CCC)=C1OCCCCCCO (stereo not given) | – | 31 | 64 | 64 | 5 | – | – | – | 36 |
| CCCCCCCCCCC1(C)SC(O)=C(CCCC)C1=O (stereo not given) | – | 71 | 77 | 8 | 60 | – | – | – | – |
| C=CCC1(C)C(=O)SC(C)C1=O (stereo not given) | No activity | 62 | > 488 | 79 | – | – | – | – | – |
| C=CCOC1=C(C)C(=O)SC1(C)CCCCCCCCCC (stereo not given) | – | 6 | 30 | 167 | 5 | – | – | – | – |
| CCCCCCCCCCCCCCCCC1(C)SC(O)=C(CCC)C1=O (stereo not given) | – | 6 | 13 | 29 | 20 | – | – | – | 0.5 |
| C=CCC1(CCC)C(=O)SC(C)(CCCCCCCCCC)C1=O (stereo not given) | No activity | 19 | 47 | 9 | – | – | – | – | 82 |
| CCCC1=C(O)C(C)(CCCCCCO[Si](C)(C)C(C)(C)C)SC1=O (stereo not given) | No activity | 37 | 150 | 2 | – | – | – | – | 1 |
| CCCCCCCCCCC1(C)SC(O)=C(Cc2ccccc2)C1=O (stereo not given) | – | 50 | 64 | 132 | 70 | – | – | – | – |
| CCCCCCCCCCC1(C)SC(O)=C(C)C1=O (stereo not given) | – | 36 | 68 | 171 | 30 | – | – | – | – |
| CC1SC(O)=C(Cc2ccccc2)C1=O (stereo not given) | No activity | 195 | > 408 | 408 | – | – | – | – | – |
| CCCCCCCCCCC1(C)SC(=O)C(CCC)=C1OCc1ccccc1 (stereo not given) | No activity | 4 | 13 | > 223 | – | – | – | – | > 74 |
| CCCCCCCCCCC1(C)OC(O)=C(CCCC)C1=O (stereo not given) | – | > 15 | 70 | 13 | 60 | – | – | – | – |
| CC(C)=CCC/C(C)=C/CC1(C)SC(O)=C(C)C1=O (stereo not given) | – | 40 | 68 | 190 | 45 | – | – | – | – |
| CCCCCCCCCCCCCCCCC1(C)SC(O)=C(Cc2ccccc2)C1=O (stereo not given) | – | 7 | 14 | 32 | 50 | – | – | – | 2 |
| CCCC1(C/C=C(/C)CCC=C(C)C)C(=O)SC(C)C1=O (stereo not given) | – | 9 | 21 | 55 | 90 | – | – | – | 12 |
| C=CCOC1=C(CCC)C(=O)SC1(C)CCCCCCCCCC (stereo not given) | No activity | 1 | 80 | 14 | – | – | – | – | 66 |
| CCCCCCCCCCCCCCCCC1(C)SC(O)=C(CC)C1=O (stereo not given) | – | 19 | 43 | 47 | 65 | – | – | – | – |
